According to ChEMBL document CHEMBL1138711, “1,2,3,4-Tetrahydroquinoline-containing alphaVbeta3 integrin antagonists with enhanced oral bioavailability” (Bioorg Med Chem Lett, 2004):

Key:
Integrin alpha-V/beta-3 = Integrin alpha-V/beta-3 (Homo sapiens, UniProt P05106+P06756); assay: Inhibitory concentration for human vitronectin binding to immobilized alphaV-beta3 integrin; type: protein-complex assay
Integrin alpha-V/beta-5 = Integrin alpha-V/beta-5 (Homo sapiens, UniProt P06756+P18084); assay: Inhibitory concentration for human vitronectin binding to immobilized alphaV-beta5 integrin; type: protein-complex assay
Sequence of Integrin alpha-V/beta-5 (P06756 31-889 limits assumed): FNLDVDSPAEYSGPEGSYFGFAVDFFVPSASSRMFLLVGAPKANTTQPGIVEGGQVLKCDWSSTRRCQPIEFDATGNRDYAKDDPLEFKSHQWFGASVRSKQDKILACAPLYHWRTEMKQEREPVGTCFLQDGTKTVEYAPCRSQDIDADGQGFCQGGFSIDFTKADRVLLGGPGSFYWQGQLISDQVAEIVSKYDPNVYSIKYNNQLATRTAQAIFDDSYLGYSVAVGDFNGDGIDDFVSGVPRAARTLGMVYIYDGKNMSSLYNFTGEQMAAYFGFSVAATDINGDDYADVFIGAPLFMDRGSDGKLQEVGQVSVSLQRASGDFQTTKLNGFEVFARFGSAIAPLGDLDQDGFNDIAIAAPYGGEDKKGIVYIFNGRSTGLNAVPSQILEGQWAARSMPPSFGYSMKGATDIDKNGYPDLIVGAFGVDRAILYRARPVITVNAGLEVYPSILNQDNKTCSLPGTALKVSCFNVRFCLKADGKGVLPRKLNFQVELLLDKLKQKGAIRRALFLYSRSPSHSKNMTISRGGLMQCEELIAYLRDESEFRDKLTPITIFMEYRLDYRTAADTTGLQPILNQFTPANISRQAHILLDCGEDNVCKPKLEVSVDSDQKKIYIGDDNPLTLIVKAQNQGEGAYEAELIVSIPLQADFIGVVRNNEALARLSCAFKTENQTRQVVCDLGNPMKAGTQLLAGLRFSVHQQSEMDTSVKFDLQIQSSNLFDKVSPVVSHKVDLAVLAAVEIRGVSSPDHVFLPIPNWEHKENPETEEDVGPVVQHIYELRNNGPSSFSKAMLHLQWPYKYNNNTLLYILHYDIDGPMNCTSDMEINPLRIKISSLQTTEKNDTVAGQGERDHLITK
Sequence of Integrin alpha-V/beta-5 (P06756 891-1048 limits assumed): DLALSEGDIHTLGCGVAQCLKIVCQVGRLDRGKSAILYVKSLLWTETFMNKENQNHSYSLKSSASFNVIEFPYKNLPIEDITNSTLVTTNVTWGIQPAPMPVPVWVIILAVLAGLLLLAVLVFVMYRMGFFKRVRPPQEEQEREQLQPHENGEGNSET
Sequence of Integrin alpha-V/beta-5 (P18084 24-799 limits assumed): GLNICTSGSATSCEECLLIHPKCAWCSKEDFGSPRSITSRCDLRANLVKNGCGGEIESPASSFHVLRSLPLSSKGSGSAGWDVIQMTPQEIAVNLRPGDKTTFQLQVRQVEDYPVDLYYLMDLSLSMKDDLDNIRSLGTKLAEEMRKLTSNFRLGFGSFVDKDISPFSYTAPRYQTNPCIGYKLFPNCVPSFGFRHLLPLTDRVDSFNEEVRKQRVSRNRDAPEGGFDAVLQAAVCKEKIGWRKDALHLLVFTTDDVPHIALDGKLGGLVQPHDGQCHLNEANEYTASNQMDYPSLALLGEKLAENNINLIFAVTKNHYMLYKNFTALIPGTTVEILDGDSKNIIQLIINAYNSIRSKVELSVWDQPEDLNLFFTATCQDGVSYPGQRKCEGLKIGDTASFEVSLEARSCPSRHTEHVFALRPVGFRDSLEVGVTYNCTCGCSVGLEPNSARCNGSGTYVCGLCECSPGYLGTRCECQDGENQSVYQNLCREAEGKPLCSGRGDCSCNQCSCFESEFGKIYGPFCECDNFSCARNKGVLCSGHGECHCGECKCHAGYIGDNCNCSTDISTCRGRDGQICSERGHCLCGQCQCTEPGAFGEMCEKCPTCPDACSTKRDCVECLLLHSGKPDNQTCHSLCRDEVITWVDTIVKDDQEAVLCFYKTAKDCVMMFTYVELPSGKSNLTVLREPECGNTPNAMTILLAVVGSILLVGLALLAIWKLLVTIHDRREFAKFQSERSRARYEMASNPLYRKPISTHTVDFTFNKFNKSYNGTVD

[1] = molecular target: Integrin alpha-IIb/beta-3 (Homo sapiens, UniProt P05106+P08514); assay: Inhibitory concentration for biotinylated fibrinogen binding to immobilized alpha IIb beta-3 integrin; type: protein-complex assay
Sequence of Integrin alpha-IIb/beta-3 (P05106 27-788 limits assumed): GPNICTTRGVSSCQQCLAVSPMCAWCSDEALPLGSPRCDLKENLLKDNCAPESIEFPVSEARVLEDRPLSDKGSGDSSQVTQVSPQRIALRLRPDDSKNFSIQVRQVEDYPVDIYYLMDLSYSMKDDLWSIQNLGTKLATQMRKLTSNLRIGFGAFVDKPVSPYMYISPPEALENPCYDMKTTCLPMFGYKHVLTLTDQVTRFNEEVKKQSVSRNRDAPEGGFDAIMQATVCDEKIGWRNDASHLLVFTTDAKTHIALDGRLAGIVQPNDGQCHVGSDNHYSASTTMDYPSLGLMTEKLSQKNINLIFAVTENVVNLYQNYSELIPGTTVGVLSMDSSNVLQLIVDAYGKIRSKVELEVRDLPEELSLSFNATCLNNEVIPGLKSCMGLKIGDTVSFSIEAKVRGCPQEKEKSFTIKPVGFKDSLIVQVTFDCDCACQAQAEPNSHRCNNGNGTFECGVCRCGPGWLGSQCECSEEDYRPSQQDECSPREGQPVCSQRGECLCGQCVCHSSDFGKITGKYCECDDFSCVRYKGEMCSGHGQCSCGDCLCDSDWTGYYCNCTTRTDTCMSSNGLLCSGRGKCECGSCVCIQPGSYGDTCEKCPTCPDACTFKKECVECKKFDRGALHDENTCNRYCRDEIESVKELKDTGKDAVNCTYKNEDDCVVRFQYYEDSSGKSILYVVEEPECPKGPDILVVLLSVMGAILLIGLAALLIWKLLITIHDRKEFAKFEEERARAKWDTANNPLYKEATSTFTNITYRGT
Sequence of Integrin alpha-IIb/beta-3 (P08514 32-887 limits assumed): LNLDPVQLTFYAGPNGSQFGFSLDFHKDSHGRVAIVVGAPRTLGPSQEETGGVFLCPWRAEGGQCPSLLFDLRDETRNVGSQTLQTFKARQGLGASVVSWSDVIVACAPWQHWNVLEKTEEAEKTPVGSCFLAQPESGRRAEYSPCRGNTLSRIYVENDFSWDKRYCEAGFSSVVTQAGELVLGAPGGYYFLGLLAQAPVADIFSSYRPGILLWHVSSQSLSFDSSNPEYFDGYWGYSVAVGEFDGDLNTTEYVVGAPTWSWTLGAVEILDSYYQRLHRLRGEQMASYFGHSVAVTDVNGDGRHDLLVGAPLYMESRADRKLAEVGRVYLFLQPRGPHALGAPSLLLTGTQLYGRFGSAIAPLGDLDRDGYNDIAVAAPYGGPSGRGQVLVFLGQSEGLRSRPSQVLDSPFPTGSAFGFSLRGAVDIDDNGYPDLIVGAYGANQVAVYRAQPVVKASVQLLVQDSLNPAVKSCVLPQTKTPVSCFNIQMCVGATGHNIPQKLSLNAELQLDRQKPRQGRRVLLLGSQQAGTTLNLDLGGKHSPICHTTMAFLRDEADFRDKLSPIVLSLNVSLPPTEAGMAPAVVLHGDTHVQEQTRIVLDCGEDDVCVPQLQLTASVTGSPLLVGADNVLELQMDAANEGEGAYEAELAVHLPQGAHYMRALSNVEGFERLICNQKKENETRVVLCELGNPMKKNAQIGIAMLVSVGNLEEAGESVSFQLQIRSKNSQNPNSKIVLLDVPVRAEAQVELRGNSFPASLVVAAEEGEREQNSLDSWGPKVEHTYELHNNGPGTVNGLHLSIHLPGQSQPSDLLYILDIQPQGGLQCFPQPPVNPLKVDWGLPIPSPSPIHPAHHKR
Sequence of Integrin alpha-IIb/beta-3 (P08514 891-1039 limits assumed): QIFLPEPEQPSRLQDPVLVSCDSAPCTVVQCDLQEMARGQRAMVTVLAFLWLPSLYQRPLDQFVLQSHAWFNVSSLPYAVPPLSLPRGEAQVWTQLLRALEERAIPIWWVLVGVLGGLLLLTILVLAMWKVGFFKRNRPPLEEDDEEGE

[2] = Oral bioavailability in rat; type: ADME, organism-based; conditions: in vivo
In short: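 Rats dosed orally at 10 mg/kg (N = 4) and intravenously at 2 mg/kg (N = 4) unless otherwise noted. The oral vehicle was D5W (5% dextrose) adjusted to pH 2 with 0.1 N HCl. Plasma drug levels were measured by LC/MS, and bioavailability was derived by comparing oral with intravenous exposure.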

[3] = Maximum plasma concentration when administered perorally at 30 mg/kg dose; type: ADME, organism-based; set-up: dose 30 mg/kg, route oral; conditions: rat, po
[4] = Plasma half-life when administered perorally at 30 mg/kg dose; type: ADME, organism-based; set-up: dose 30 mg/kg, route oral; conditions: rat, po
[5] = Maximum plasma concentration when administered perorally at 15 mg/kg dose in rat; type: ADME, organism-based; set-up: dose 15 mg/kg, route oral; conditions: po
[6] = Time to reach maximum plasma concentration when administered perorally at 15 mg/kg dose in rat; type: ADME, organism-based; set-up: dose 15 mg/kg, route oral; conditions: po
[7] = Plasma half-life when administered perorally at 10 mg/kg dose; conditions: rat, in vivo, po

Sequence of Integrin alpha-V/beta-3 (P05106 27-788 limits assumed): as the sequence (P05106 27-788 limits assumed) above
Sequence of Integrin alpha-V/beta-3 (P06756 31-889 limits assumed): as the sequence (P06756 31-889 limits assumed) above
Sequence of Integrin alpha-V/beta-3 (P06756 891-1048 limits assumed): as the sequence (P06756 891-1048 limits assumed) above

| Compound | IC50 (Integrin alpha-V/beta-3) [nM] | IC50 (Integrin alpha-V/beta-5) [nM] | IC50 [1] [nM] | bioavailability [2] [%] | Cmax ([3]; plasma) [nM] | half-life [4] [h] | F [2] [%] | Cmax [5] [nM] | Tmax [6] [h] | Cmax ([3]; in vivo) [nM] | T1/2 [7] [h] |
| --- | --- | --- | --- | --- | --- | --- | --- | --- | --- | --- | --- |
| O=C(O)C[C@H](c1cnc2ccccc2c1)C1CCN(C(=O)CCCc2ccc3c(n2)NCCC3)CC1 | 0.5 | 36 | 870 | 1 |  |  |  |  |  |  |  |
| O=C(O)C[C@@H](CC1CCN(C(=O)CCc2ccc3c(n2)NCCC3)CC1)c1cnc2ccccc2c1 | 0.8 | 2.2 | 1100 | 4 | 500 | 3 |  |  |  |  |  |
| O=C(O)C[C@H](NC(=O)C1CCN(C(=O)CCc2ccc3c(n2)NCCC3)CC1)c1cnc2ccccc2c1 | 2.6 | 270 | 2900 |  |  |  |  |  |  |  |  |
| O=C(O)C[C@H](NC(=O)C1CCN(C(=O)CCCNC2=NCCN2)CC1)c1cnc2ccccc2c1 | 3.6 | 470 | 170 | 4 | 800 | 7 |  |  |  |  |  |
| O=C(O)C[C@@H]1Cc2ccc(OCCCNc3ccccn3)cc2Cc2ccccc21 | 4 | 2.9 | 1200 |  |  |  |  |  |  |  |  |
| O=C(O)C[C@@H](C1CCN(C(=O)CCCc2ccc3c(n2)NCCC3)CC1)C1CNc2ccccc2C1 (mixture of isomers) | 3.7 | 260 | 15000 |  |  |  | 100 |  |  |  |  |
| O=C(O)CC(CC1CCN(C(=O)CCc2ccc3c(n2)NCCC3)CC1)C1CNc2ccccc2C1 (racemic) |  |  | 14000 |  |  |  |  | 21000 | 2 |  |  |
| CN1CC(C(CC(=O)O)CC2CCN(C(=O)CCc3ccc4c(n3)NCCC4)CC2)Cc2ccccc21 (racemic) | 49 | 180 | > 50000 |  |  |  |  |  |  |  |  |
| O=C(O)C[C@@H](C1CCN(C(=O)CCCc2ccc3c(n2)NCCC3)CC1)C1CNc2ccccc2C1 (single isomer, unassigned; isomer b) | 70 | 2500 | > 50000 |  |  |  |  |  |  |  |  |
| O=C(O)C[C@@H](C1CCN(C(=O)CCCc2ccc3c(n2)NCCC3)CC1)C1CNc2ccccc2C1 (single isomer, unassigned; isomer d) | 5.4 | 160 | 17000 |  |  |  | 52 |  |  | 58000 | 1 |
| O=C(O)C[C@@H](CC1CCN(C(=O)CCc2ccc3c(n2)NCCC3)CC1)c1cnc2c(c1)CCCC2 (stereo in doubt; 28) | 1.6 | 11 | 3000 |  |  |  | 0 |  |  |  |  |
| COc1ccc([C@@H](CC(=O)O)CC2CCN(C(=O)CCc3ccc4c(n3)NCCC4)CC2)cn1 (stereo in doubt; 34) | 0.7 | 2.7 | 6100 |  |  |  | 8 |  |  | 900 |  |
| COc1ccc([C@@H](CC(=O)O)CC2CCN(C(=O)CCc3ccc4c(n3)NCCC4)CC2)cn1 (stereo in doubt; form 1) | 0.4 | 3.1 | 1800 |  |  | 2 | 2 |  |  | 100 |  |
| O=C(O)C[C@@H](C1CCN(C(=O)CCCc2ccc3c(n2)NCCC3)CC1)C1CNc2ccccc2C1 (stereo in doubt; form 1) | 1.6 | 44 | 13000 |  |  | 2 | 46 |  |  | 8000 |  |
| O=C(O)C[C@@H](CC1CCN(C(=O)CCc2ccc3c(n2)NCCC3)CC1)c1cnc2c(c1)CCCC2 (stereo in doubt; form 1) | 26 | 1000 | > 50000 |  |  |  |  |  |  |  |  |
| COc1ccc([C@@H](CC(=O)O)CC2CCN(C(=O)CCc3ccc4c(n3)NCCC4)CC2)cn1 (stereo in doubt; form 2) | 16 | 98 | > 50000 |  |  |  |  |  |  |  |  |
| O=C(O)C[C@@H](C1CCN(C(=O)CCCc2ccc3c(n2)NCCC3)CC1)C1CNc2ccccc2C1 (stereo in doubt; form 2) | 100 | 1500 | > 50000 |  |  |  |  |  |  |  |  |
| O=C(O)C[C@@H](CC1CCN(C(=O)CCc2ccc3c(n2)NCCC3)CC1)c1cnc2c(c1)CCCC2 (stereo in doubt; form 4) | 52 | 2200 | > 50000 |  |  |  |  |  |  |  |  |
